Molecules are shown by their SMILES. ≈ marks a conversion by molar mass, not a printed value.

The test system of assay [1] is Pyricularia grisea. As to the kind of experiment: Antifungal activity against Magnaporthe grisea in fourth-leaf stage of rice plant assessed as preventive efficacy at 100 ug/ml after 11 days relative to control. It counts as functional.
For assay [2], the system named is Cytospora mali. Description: Antifungal activity against Valsa mali assessed as inhibition of mycelial growth. It counts as functional, organism-based. The method, boiled down: (§1)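 Mycelial growth on potato dextrose agar in 9 cm dishes containing serial concentrations of sample, dissolved in aqueous 1% DMSO/4% Tween-80. Mycelium inoculated at plate centre and incubated in the dark at 28 °C until control growth reached the dish edge. Inhibition (%) = (1 − Da/Db) × 100 from growth-zone diameters. IC50 by probit analysis. Cycloheximide as positive control. Run in triplicate.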

The test system of assay [3] is Fusarium oxysporum f. sp. cucumerinum. As to the kind of experiment: Antifungal activity against Fusarium oxysporum f. sp. cucumerinum assessed as inhibition of mycelial growth. It counts as functional, organism-based. The method in brief:
as §1

Assay [4] has as its system Dothiorella gregaria. As to the kind of experiment: Antifungal activity against Dothiorella gregaria assessed as inhibition of mycelial growth. It counts as functional, organism-based. The method in brief: as §1
For assay [5], the system named is Rhizoctonia solani. Description: Antifungal activity against Rhizoctonia solani assessed as inhibition of mycelial growth. It counts as functional, organism-based. The method in brief: as §1
Assay [6] concerns Pyricularia grisea. Description: Antifungal activity against Magnaporthe grisea assessed as inhibition of mycelial growth. It counts as functional, organism-based. The method, boiled down: (§2)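 Poisoned-food assay. Serial concentrations in aqueous 1% DMSO/4% Tween-80 were mixed into molten potato dextrose agar. Mycelium was inoculated at the plate centre and incubated in the dark at 28 °C until control growth reached the dish edge. Inhibition % = (1 − Da/Db) × 100 from colony diameters. IC50 by probit analysis; run in triplicate.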

Assay [7] concerns Fusarium graminearum. As to the kind of experiment: Antifungal activity against Fusarium graminearum assessed as inhibition of mycelial growth. It counts as functional, organism-based. The method in brief:
as §2

Assay [8] relates to Pyricularia grisea. Description: Antifungal activity against Magnaporthe grisea assessed as inhibition of spore germination after 12 hr by light microscopic analysis. It counts as functional, organism-based. The method in brief: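 M. oryzae spores were taken from 7-day oatmeal–tomato agar cultures. 50 μL of compound in 1% DMSO/4% Tween-80 was mixed with 50 μL spore suspension (2.5 × 10^5 spores). 40 μL drops went on slides, in triplicate. Slides were kept in a moist chamber at 28 °C for 12 h. About 100 spores per replicate were scored; IC50 by probit analysis.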

Assay [9] concerns Pyricularia grisea. Description: Antifungal activity against Magnaporthe grisea in fourth-leaf stage of rice plant assessed as curative efficacy at 100 ug/ml after 11 days relative to control. It counts as functional.

`COC(=O)Nc1nc2ccccc2[nH]1` [CARBENDAZIM]: the Activity in assay [1] is listed as 58.7%.
Broadly, the IC50 is the concentration that gives 50% inhibition. Turning to `C[C@@H]1C[C@@H]([C@H](O)CC2CC(=O)NC(=O)C2)C(=O)[C@@H](C)C1` [CYCLOHEXIMIDE], the IC50 in assay [2] came out at 0.3 µg/mL (≈ 1.07 µM); in [3], 4.9 µg/mL (≈ 17.4 µM); in [4], 0.9 µg/mL (≈ 3.2 µM); in assay [5] it was 0.3 µg/mL (≈ 1.07 µM); in assay [6] it was 2.3 µg/mL (≈ 8.17 µM); in assay [7] it was 3.3 µg/mL (≈ 11.7 µM).
Turning to `Cc1cc(O)cc2cc3c(c(O)c12)C(=O)c1c(O)cc(O)cc1C3=O` [TETRACENOMYCIN D], the 50% inhibitory concentration (IC50) in assay [2] and in assay [6] was more than 25 µg/mL each time.
Consider `Cc1cc(O)c2c3c4c(cc(O)c13)C(C)(C)C(=O)c1c(O)cc(O)c(c1-4)C2=O` [HELIOMYCIN], for which the 50% inhibitory concentration (IC50) in assay [2] is 1.1 µg/mL (≈ 2.92 µM); in [3] it was more than 100 µg/mL; in assay [4], more than 100 µg/mL; in assay [8], 5.55 µg/mL (≈ 14.7 µM); in assay [5], more than 100 µg/mL; in assay [6], 3.8 µg/mL (≈ 10.1 µM). Also, the IC50 in assay [7] is more than 100 µg/mL. Also, the Activity is 66.8% in assay [1] and less than 25% in [9].

These data come from ChEMBL document CHEMBL3044840, “Antifungal activities of metabolites produced by a termite-associated Streptomyces canus BYB02” (J Agric Food Chem, 2013).
